Test results reported in ChEMBL document CHEMBL1671710, “Different classes of antibiotics differentially influence shiga toxin production” (2010).
Values after ≈ are worked out from the molar mass of the structure shown. Active and inactive are the calls of the source. No cut-off for these calls is given here.

Assays:
Escherichia coli [1] = test: Antimicrobial activity against Escherichia coli O157:H7 185 encoding stx gene by broth microdilution method; type: functional, organism-based
Escherichia coli [2] = test: microbe, parasite or virus in culture; settings: C600::933W
Escherichia coli [3] = test: Antimicrobial activity against Escherichia coli O157:H7 PT-32 in stationary phase encoding Stx-1 and Stx-2 gene by broth macrodilution assay; type: functional
Outline: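 Overnight MH-broth cultures (stationary phase) were diluted 1:1,000, then 1:200. 1 ml was mixed with 1.0 ml of antibiotic in MH broth, with trimethoprim:sulfamethoxazole at 1:5, and held overnight at 37°C with rotary aeration. MIC judged visually, corresponding to ∼10^7 CFU/ml.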

Escherichia coli [4] = test: Antimicrobial activity against Escherichia coli C600::H19B in logarithmic phase encoding Stx-1 gene by broth macrodilution assay
Escherichia coli [5] = test: Antimicrobial activity against Escherichia coli C600::H19B in stationary phase encoding Stx-1 gene by broth macrodilution assay
Escherichia coli [6] = test: Antimicrobial activity against Escherichia coli O157:H7 PT-40 in stationary phase encoding Stx-2 gene by broth macrodilution assay
Escherichia coli [7] = test: Antimicrobial activity against Escherichia coli C600::933W in logarithmic phase encoding Stx-2 gene by broth macrodilution assay; type: functional
Escherichia coli [8] = test: Antimicrobial activity against Escherichia coli O157:H7 PT-40 in logarithmic phase encoding Stx-2 gene by broth macrodilution assay; type: functional
Escherichia coli [9] = test: Antimicrobial activity against Escherichia coli O157:H7 PT-32 in logarithmic phase encoding Stx-1 and Stx-2 gene by broth macrodilution assay

| Molecule | Activity (Escherichia coli [1]) | MIC (Escherichia coli [2]) | MIC (Escherichia coli [3]) | MIC (Escherichia coli [4]) | MIC (Escherichia coli [5]) | MIC (Escherichia coli [6]) | MIC (Escherichia coli [7]) | MIC (Escherichia coli [8]) | MIC (Escherichia coli [9]) |
| --- | --- | --- | --- | --- | --- | --- | --- | --- | --- |
| CC1(C)S[C@@H]2[C@H](NC(=O)[C@H](N)c3ccccc3)C(=O)N2[C@H]1C(=O)O [AMPICILLIN] | Active | 8 µg/mL (≈ 22.9 µM) | 4 µg/mL (≈ 11.4 µM) | 4 µg/mL (≈ 11.4 µM) | 8 µg/mL (≈ 22.9 µM) | 8 µg/mL (≈ 22.9 µM) |  |  |  |
| CC[C@H]1OC(=O)[C@H](C)[C@@H](O[C@H]2C[C@@](C)(OC)[C@@H](O)[C@H](C)O2)[C@H](C)[C@@H](O[C@@H]2O[C@H](C)C[C@H](N(C)C)[C@H]2O)[C@](C)(O)C[C@@H](C)CN(C)[C@H](C)[C@@H](O)[C@]1(C)O [AZITHROMYCIN] |  | 2 µg/mL (≈ 2.67 µM) | 2.6 µg/mL (≈ 3.47 µM) | 2 µg/mL (≈ 2.67 µM) | 2 µg/mL (≈ 2.67 µM) | 2.6 µg/mL (≈ 3.47 µM) | 2 µg/mL (≈ 2.67 µM) | 4 µg/mL (≈ 5.34 µM) | 2.6 µg/mL (≈ 3.47 µM) |
| CO/N=C(\C(=O)N[C@@H]1C(=O)N2C(C(=O)O)=C(CSc3nc(=O)c(O)nn3C)CS[C@H]12)c1csc(N)n1 [CEFTRIAXONE] |  | 0.03 µg/mL (≈ 0.0541 µM) | 0.03 µg/mL (≈ 0.0541 µM) | 0.03 µg/mL (≈ 0.0541 µM) | 0.06 µg/mL (≈ 0.108 µM) | 0.06 µg/mL (≈ 0.108 µM) | 0.03 µg/mL (≈ 0.0541 µM) | 0.06 µg/mL (≈ 0.108 µM) | 0.03 µg/mL (≈ 0.0541 µM) |
| C[C@H]1c2cccc(O)c2C(=O)C2=C(O)[C@]3(O)C(=O)C(C(N)=O)=C(O)[C@@H](N(C)C)[C@@H]3[C@@H](O)[C@@H]21.O [DOXYCYCLINE] | Active | 1 µg/mL | 0.5 µg/mL | 0.25 µg/mL | 0.5 µg/mL | 1 µg/mL | 0.5 µg/mL | 1 µg/mL | 1 µg/mL |
| C[C@@H]1O[C@@H]1P(=O)(O)O [FOSFOMYCIN] |  | 2 µg/mL (≈ 14.5 µM) | 16 µg/mL (≈ 116 µM) | 2 µg/mL (≈ 14.5 µM) | 0.5 µg/mL (≈ 3.62 µM) | 16 µg/mL (≈ 116 µM) | 2 µg/mL (≈ 14.5 µM) | 16 µg/mL (≈ 116 µM) | 16 µg/mL (≈ 116 µM) |
| CO[C@H]1/C=C/O[C@@]2(C)Oc3c(C)c(O)c4c(O)c(c(/C=N/N5CCN(C)CC5)c(O)c4c3C2=O)NC(=O)/C(C)=C\C=C\[C@H](C)[C@H](O)[C@@H](C)[C@@H](O)[C@@H](C)[C@H](OC(C)=O)[C@@H]1C [RIFAMPIN] |  | 8 µg/mL (≈ 9.72 µM) | 2 µg/mL (≈ 2.43 µM) | 4 µg/mL (≈ 4.86 µM) | 16 µg/mL (≈ 19.4 µM) | 16 µg/mL (≈ 19.4 µM) | 8 µg/mL (≈ 9.72 µM) | 4 µg/mL (≈ 4.86 µM) | 4 µg/mL (≈ 4.86 µM) |
| Cc1cc(NS(=O)(=O)c2ccc(N)cc2)no1 [SULFAMETHOXAZOLE] |  | 0.03 µg/mL (≈ 0.118 µM) | 0.13 µg/mL (≈ 0.513 µM) | 0.004 µg/mL (≈ 0.0158 µM) | 0.03 µg/mL (≈ 0.118 µM) | 0.13 µg/mL (≈ 0.513 µM) | 0.01 µg/mL (≈ 0.0395 µM) | 0.13 µg/mL (≈ 0.513 µM) | 0.13 µg/mL (≈ 0.513 µM) |
| GENTAMICIN |  |  | 0.25 µg/mL |  |  |  | 0.25 µg/mL | 0.25 µg/mL |  |
